Among the data in the array DNA melting data of Ke et al. (doi:10.1101/2024.01.08.574731) are folding enthalpy and Tm values, retold here.

Data set [1] is described as follows: folding enthalpy; higher = less favourable; fluorescence melt of hairpins on a sequencing array, two-state fit. The conditions noted are these: sodium 0.088 M. The essentials:
(§1)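 Library hairpins on a sequenced MiSeq flow cell carried annealed Cy3 and quencher oligos, and their Cy3 fluorescence was imaged in 50 mM Na-HEPES pH 8.0 with 25 mM NaCl, in 2.5 °C steps up to 60 °C. Signals were normalised to Cy3 before quenching and to control constructs. Melting temperature and folding enthalpy were obtained from bootstrapped two-state fits, combined by inverse-variance weighting across four replicates, and the fitted temperatures were then raised by 9.35 °C to match UV melts.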

The nature of data set [2]: melting temperature; fluorescence melt of hairpins on a sequencing array, two-state fit, raised by 9.35 °C to match UV melts. The following applies: sodium 0.088 M. The essentials: as §1

For the sequence GTGTAGGGAAACCTACGC (.(((((....))))).), in data set [1], the folding enthalpy is -17.9 kcal/mol. The Tm in data set [2] is 50 °C.
Regarding GCTAAGCGAAAGCCTCGC ((.(.((....)).).)), the folding enthalpy in data set [1] is -10.7 kcal/mol. For the same sequence, the Tm in data set [2] was 29 °C.
For GTTTACCGAAAGGTTAAC (((.(((....))).))), the folding enthalpy in data set [1] is -24.9 kcal/mol. Also, the Tm in data set [2] came to 43.7 °C.
With GCCGTATCGAAAGATGGC (((..(((....)))))), the folding enthalpy in data set [1] was -9.59 kcal/mol. In data set [2], the Tm was 47.4 °C.
The matching figures for GGTTCTGGAAACAGGACC (((.(((....))).))): -45.3 kcal/mol and 50.6 °C.
The matching figures for GATCGTATCGACGATC ((((((....)))))): -35 kcal/mol and 55.2 °C.
For GGCCCGCGAAAGCGCGCC (((.(((....))).))), the folding enthalpy in data set [1] was -26.5 kcal/mol. In addition, the Tm in data set [2] turned out to be 64.4 °C.
Turning to GGGACCCGAAAGGGCCCC (((.(((....))).))), the folding enthalpy in data set [1] is -23.6 kcal/mol. In data set [2], the Tm came to 67.8 °C.
For GTAGTGGGAAACTGCTAC ((((..(....)..)))) the same measures were -23.4 kcal/mol and 36.8 °C.
With GAATGCGAAAGCACATTC ((((((....)))..))), the folding enthalpy in data set [1] is -13.2 kcal/mol. Besides, the Tm in data set [2] was 31.3 °C.
Consider GGTGCCGAAAGGCATACC ((((((....)))..))), for which, in data set [1], the folding enthalpy was -11.6 kcal/mol. In addition, in data set [2], the Tm came out at 48.2 °C.
For the sequence GCGCCCGGAAACAGGCGC (((((.(....).))))), the folding enthalpy in data set [1] was -31.7 kcal/mol. The Tm in data set [2] was found to be 66.7 °C.
As to GCGAATGGAAACATCCGC (((.(((....))).))), the folding enthalpy in data set [1] was -23.1 kcal/mol. The Tm in data set [2] is 45.4 °C.
As to GCGAACACTCGC ((((....)))), the folding enthalpy in data set [1] is -23.5 kcal/mol. Besides, the Tm in data set [2] is 45 °C.
Take GCCTGCGGAAACACAGGC (((((.(....).))))): the folding enthalpy in data set [1] is -40.8 kcal/mol. The Tm in data set [2] came out at 52.4 °C.
Take GTTGCCGAAAGGCTTAAC ((((((....)))..))): in data set [1], the folding enthalpy is -8.96 kcal/mol. The Tm in data set [2] is 26.6 °C.
On to GAGGTTGAAAAACCTC ((((((....)))))), for which, in data set [1], the folding enthalpy was -32.6 kcal/mol. Also, the Tm in data set [2] worked out at 58.2 °C.
As to GCGTTTGGAAACGAATGC ((.((.(....).)).)), the folding enthalpy in data set [1] is -25.5 kcal/mol. Moreover, the Tm in data set [2] amounted to 36 °C.
With GATCCCATCGGGATC ((((((...)))))), the folding enthalpy in data set [1] is -36.5 kcal/mol. Also, the Tm in data set [2] amounted to 67.4 °C.
The matching figures for GCGGTGCGAAAGCAGGGC ((..(((....)))..)): -20.5 kcal/mol and 55.2 °C.
For GATCCAATGTGGATC ((((((...)))))), the folding enthalpy in data set [1] was -32.5 kcal/mol. Further, the Tm in data set [2] was found to be 50.8 °C.
In the case of GCACAGCGAAAGCTTTGC (((.(((....))).))), the folding enthalpy in data set [1] was -41.2 kcal/mol. In addition, in data set [2], the Tm is 51.8 °C.
Take GTTGTTACGAAAGTAAAC (((..(((....)))))): the folding enthalpy in data set [1] is -27.2 kcal/mol. In data set [2], the Tm worked out at 44.2 °C.
Take GATCCGGAGCCGGATC ((((((....)))))): the folding enthalpy in data set [1] is -60.6 kcal/mol. Moreover, in data set [2], the Tm is 56.3 °C.
Turning to GCGGCCTTCCGC ((((....)))), the folding enthalpy in data set [1] was -19.9 kcal/mol. Besides, in data set [2], the Tm amounted to 57.9 °C.
Take GAAAACGAAAGTTCTTC ((((((....))).))): in data set [1], the folding enthalpy was -17.8 kcal/mol. For the same sequence, the Tm in data set [2] was found to be 36.1 °C.
Regarding GCAGAGCGAAAGCAATGC (((..((....))..))), in data set [1], the folding enthalpy is -21 kcal/mol. For the same sequence, the Tm in data set [2] was 53.9 °C.
In the case of GGTACCGAAAGGTGCACC ((((((....)))..))), the folding enthalpy in data set [1] is -13.9 kcal/mol. Besides, the Tm in data set [2] stood at 40.3 °C.
The matching figures for GACGTCGGAAACGACGCC (.(((((....))))).): -11.6 kcal/mol and 50.7 °C.
Take GATCCTTCGAGGATC ((((((...)))))): in data set [1], the folding enthalpy was -28.7 kcal/mol. Moreover, the Tm in data set [2] is 54.4 °C.
Regarding GCCAACGAAAGTTGTGGC ((((((....)))..))), the folding enthalpy in data set [1] is -18.4 kcal/mol. Besides, the Tm in data set [2] came out at 48.4 °C.
The matching figures for GATCCAAGAATGGATC ((((((....)))))): -30.2 kcal/mol and 46.7 °C.
Take GTGCCCGAAAGGGGTCAC ((((((....)))..))): in data set [1], the folding enthalpy is -15.7 kcal/mol. In data set [2], the Tm worked out at 48.6 °C.
As to GCTGTTCGAAAGAATAGC (((.(((....))).))), in data set [1], the folding enthalpy is -44.9 kcal/mol. Also, in data set [2], the Tm worked out at 53.2 °C.
The matching figures for GATATTGGAAACAATATC (((((((....))))))): -45.2 kcal/mol and 48.8 °C.
With GGACGCTCGAAAGAGTCC (((..(((....)))))), in data set [1], the folding enthalpy is -22.1 kcal/mol. In addition, in data set [2], the Tm was found to be 46.5 °C.
Turning to ATTTGGAAACAAAT (((((....))))), the folding enthalpy in data set [1] was -12.8 kcal/mol. Further, the Tm in data set [2] is 34.4 °C.
